Blank lines part the entries; values can stand above or below the compound they belong to. Activity calls are given as the source filed them. Unless noted, the rule behind the calls is not given here.
Columns and labels:
[1] = plasma clearance in preclinical species was measured after Intravenous administration at the given dose (0.01 mg/kg) in monkey; assay type: ADME, organism-based; conditions: simiiformes, in vivo
Procedure, shortened: (§1)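 Male rats, beagle dogs and rhesus monkeys dosed iv in ethanol/PEG400/water (1:3:6, v/v/v), n = 2. Plasma extracted and drug quantified by LC-MS/MS (LOQ = 8-100 ng/mL) against a dihydroxybenzoquinone internal standard.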

[2] = area under curve in preclinical species was measured after Intravenous administration at the given dose (0.01 mg/kg) in monkey; assay type: ADME, organism-based; conditions: simiiformes, in vivo; procedure, shortened: as §1
[3] = plasma clearance in preclinical species was measured after Intravenous administration at the given dose (0.05 mg/kg) in rat; assay type: ADME, organism-based; conditions: read-out: Clp; procedure, shortened: as §1
[4] = system: Mus musculus; test: Percent reduction of blood glucose level in a dose-dependent manner at 1 mpk administered once daily for 8-14 days by gavage to ad libitum fed animals; assay type: functional
[5] = system: Mus musculus; test: Percent reduction of blood glucose level in a dose-dependent manner at 10 mpk administered once daily for 8-14 days by gavage to ad libitum fed animals; assay type: functional
[6] = bioavailability in preclinical species was measured after oral administration at the given dose (0.5 mg/kg) in monkey; assay type: ADME, organism-based; conditions: primates, in vivo
Procedure, shortened: (§2)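 Beagle dogs or rhesus monkeys (male) dosed orally at 0.5 mg/kg as a 0.5% methylcellulose suspension with 0.02% sodium lauryl sulfate. Plasma extracted and drug measured by LC-MS/MS (LOQ = 8-100 ng/mL) with an internal standard; bioavailability relative to iv dosing.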

[7] = volume of distribution in preclinical species was measured after Intravenous administration at the given dose (0.05 mg/kg) in rat; assay type: ADME, organism-based; conditions: in vivo, read-out: Vdss; procedure, shortened: as §1
[8] = system: Canis familiaris; test: terminal half life in preclinical species was measured after Intravenous administration at the given dose (0.1 mg/kg) in dog; assay type: ADME, organism-based, Canis lupus familiaris; conditions: in vivo; procedure, shortened: as §1
[9] = Time taken for maximum concentration in preclinical species was measured after oral administration at the given dose (0.5 mg/kg) in dog; assay type: ADME, organism-based, Canis lupus familiaris; conditions: in vivo; procedure, shortened: as §2
[10] = area under curve in preclinical species was measured after oral administration at the given dose (0.5 mg/kg) in dog; assay type: ADME, organism-based, Canis lupus familiaris; conditions: in vivo; procedure, shortened: as §2
[11] = system: Mus musculus; test: Percent reduction of blood glucose level in a dose-dependent manner at 0.1 mpk administered once daily for 8-14 days by gavage to ad libitum fed animals; assay type: functional
[12] = volume of distribution in preclinical species was measured after Intravenous administration at the given dose (0.01 mg/kg) in monkey; assay type: ADME, organism-based; conditions: simiiformes, in vivo; procedure, shortened: as §1
[13] = target: Insulin-like growth factor 1 receptor (Homo sapiens) (UniProt P08069); test: Percent insulin like growth factor receptor(IGFIR) activity at 30 uM (NS = less than 5% activation); assay type: functional
Procedure, shortened: (§3)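 IGFIR counterscreen: cell-based receptor activation assay run like the CHO IR assay (20 min compound exposure, lysate capture, radiometric kinase readout). Compound tested at 30 uM; result as % of control response to 100 nM IGFI.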

[14] = Time taken for maximum concentration in preclinical species was measured after oral administration at the given dose (0.5 mg/kg) in monkey; assay type: ADME, organism-based; conditions: simiiformes, in vivo; procedure, shortened: as §2
[15] = terminal half life in preclinical species was measured after Intravenous administration at the given dose (0.01 mg/kg) in monkey; assay type: ADME, organism-based; conditions: simiiformes, in vivo; procedure, shortened: as §1
[16] = Time taken for maximum concentration in preclinical species was measured after oral administration at the given dose (0.5 mg/kg) in rat; assay type: ADME, organism-based; conditions: in vivo
Procedure, shortened: (§4)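 Male rats dosed orally at 0.5 mg/kg in ethanol/PEG400/water (1:3:6, v/v/v). Plasma extracted and drug measured by LC-MS/MS (LOQ = 8-100 ng/mL) with an internal standard; bioavailability relative to iv dosing.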

[17] = area under curve in preclinical species was measured after Intravenous administration at the given dose (0.05 mg/kg) in rat; assay type: ADME, organism-based; conditions: in vivo; procedure, shortened: as §1
[18] = maximum concentration in plasma in preclinical species was measured after oral administration at the given dose (0.5 mg/kg) in monkey; assay type: ADME, organism-based; design: dose 0.5 mg/kg, route oral; conditions: simiiformes; procedure, shortened: as §2
[19] = system: Canis familiaris; test: volume of distribution in preclinical species was measured after Intravenous administration at the given dose (0.1 mg/kg) in dog; assay type: ADME, organism-based, Canis lupus familiaris; conditions: in vivo; procedure, shortened: as §1
[20] = species on record: Mus musculus; test: Blood glucose level for the age- and sex-matched ob/+ lean mice; assay type: functional, organism-based
Procedure, shortened: (§5)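 Male ob/ob mice, 12 weeks old, with ob/+ lean controls, housed 7–9 per cage on chow and water ad libitum. Daily oral gavage of compound or vehicle (0.5% methylcellulose). Food was removed 0–6 h after dosing on days 1 and 2, then fed ad libitum. Blood glucose was taken before dosing and at 24 h after dosing, n = 10/group.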

[21] = target: T1, Insulin receptor (Homo sapiens, UniProt P06213); test: Activation of human insulin receptor tyrosine kinase (IRTK)
Procedure, shortened: (§6)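 CHO cells stably transfected with human insulin receptor, plated 150 000 cells/well for 24 h, serum-starved 2 h, then exposed to compound 20 min at 37 °C. Lysate IR captured on anti-IR antibody wells (16 h, 4 °C), kinase reaction 40 min at 25 °C, radioactivity on phosphocellulose filters. Activity as % of maximal response to 100 nM insulin.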

[22] = target: Epidermal growth factor receptor (Homo sapiens) (UniProt P00533); test: Percent epidermal growth factor receptor (EGFR) activity at 30 uM (NS = less than 5% activation); assay type: functional
Procedure, shortened: (§7)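 EGFR counterscreen: cell-based receptor activation assay run like the CHO IR assay (20 min compound exposure, lysate capture, radiometric kinase readout). Compound tested at 30 uM; result as % of control response to 100 nM EGF.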

[23] = bioavailability in preclinical species was measured after oral administration at the given dose (0.5 mg/kg) in dog; assay type: ADME, organism-based, Canis lupus familiaris; conditions: in vivo; procedure, shortened: as §2
[24] = system: Mus musculus; test: Decrease in blood glucose concentration at 24 hr postdosing of 10 mpk; assay type: functional, organism-based; procedure, shortened: as §5
[25] = system: Canis familiaris; test: plasma clearance in preclinical species was measured after Intravenous administration at the given dose (0.1 mg/kg) in dog; assay type: ADME, organism-based, Canis lupus familiaris; conditions: in vivo; procedure, shortened: as §1
[26] = target: Platelet-derived growth factor receptor beta (Homo sapiens) (UniProt P09619); test: Percent platelet derived growth factor receptor (PDGFR) activity at 30 uM (NS = less than 5% activation); assay type: functional
Procedure, shortened: (§8)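 PDGFR counterscreen: cell-based receptor activation assay run like the CHO IR assay (20 min compound exposure, lysate capture, radiometric kinase readout). Compound tested at 30 uM; result as % of control response to 100 nM PDGF.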

[27] = maximum concentration in plasma in preclinical species was measured after oral administration at the given dose (0.5 mg/kg) in dog; assay type: ADME, organism-based, Canis lupus familiaris; design: dose 0.5 mg/kg, route oral; procedure, shortened: as §2
[28] = system: Mus musculus; test: Blood glucose concentration at predosing of 10 mpk; assay type: functional, organism-based; procedure, shortened: as §5
[29] = terminal half life in preclinical species was measured after Intravenous administration at the given dose (0.05 mg/kg) in rat; assay type: ADME, organism-based; conditions: in vivo; procedure, shortened: as §1
[30] = bioavailability in preclinical species was measured after oral administration at the given dose (0.5 mg/kg) in rat; assay type: ADME, organism-based; conditions: in vivo; procedure, shortened: as §4
[31] = area under curve in preclinical species was measured after oral administration at the given dose (0.5 mg/kg) in monkey; assay type: ADME, organism-based; conditions: simiiformes, in vivo; procedure, shortened: as §2
[32] = maximum concentration in plasma in preclinical species was measured after oral administration at the given dose (0.5 mg/kg) in rat; assay type: ADME, organism-based; design: dose 0.5 mg/kg, route oral; procedure, shortened: as §4
[33] = area under curve in preclinical species was measured after Intravenous administration at the given dose (0.1 mg/kg) in dog; assay type: ADME, organism-based, Canis lupus familiaris; conditions: in vivo; procedure, shortened: as §1
[34] = target: Insulin-like growth factor 1 receptor (Homo sapiens) (UniProt P08069); test: Percent insulin like growth factor receptor(IGFIR) activity at 30 uM; assay type: functional; procedure, shortened: as §3
[35] = target: Epidermal growth factor receptor (Homo sapiens) (UniProt P00533); test: Percent epidermal growth factor receptor (EGFR) activity at 30 uM; assay type: functional; procedure, shortened: as §7
[36] = target: T1, Insulin receptor; test: Activation of human insulin receptor tyrosine kinase (NA = inactive up to 100 uM); procedure, shortened: as §6
[37] = target: Insulin-like growth factor 1 receptor (Homo sapiens) (UniProt P08069); test: Percent insulin like growth factor receptor(IGFIR) activity at 30 uM ( NS = less than 5% activation); assay type: functional; procedure, shortened: as §3
[38] = target: Platelet-derived growth factor receptor beta (Homo sapiens) (UniProt P09619); test: Percent platelet derived growth factor receptor (PDGFR) activity at 30 uM; assay type: functional; procedure, shortened: as §8

T1 sequence (P06213 28-758 limits assumed): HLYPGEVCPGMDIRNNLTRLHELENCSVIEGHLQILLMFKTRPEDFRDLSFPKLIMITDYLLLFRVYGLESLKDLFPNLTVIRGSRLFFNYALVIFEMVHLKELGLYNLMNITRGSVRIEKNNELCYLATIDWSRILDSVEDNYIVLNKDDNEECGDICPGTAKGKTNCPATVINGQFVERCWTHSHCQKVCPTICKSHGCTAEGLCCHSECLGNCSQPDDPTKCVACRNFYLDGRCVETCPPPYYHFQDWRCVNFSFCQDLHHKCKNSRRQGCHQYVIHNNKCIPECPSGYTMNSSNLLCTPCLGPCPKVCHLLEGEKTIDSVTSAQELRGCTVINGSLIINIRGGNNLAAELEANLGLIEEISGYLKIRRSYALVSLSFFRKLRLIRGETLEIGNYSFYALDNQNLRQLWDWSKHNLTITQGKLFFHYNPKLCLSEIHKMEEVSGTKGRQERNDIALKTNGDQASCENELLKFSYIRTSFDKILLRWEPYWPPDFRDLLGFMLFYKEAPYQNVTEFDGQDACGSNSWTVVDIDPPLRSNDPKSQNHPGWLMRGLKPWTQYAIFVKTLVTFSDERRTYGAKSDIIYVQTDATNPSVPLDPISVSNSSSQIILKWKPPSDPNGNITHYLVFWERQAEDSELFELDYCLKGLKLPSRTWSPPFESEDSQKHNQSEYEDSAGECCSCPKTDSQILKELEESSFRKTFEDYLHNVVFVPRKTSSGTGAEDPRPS
T1 sequence (P06213 763-1382 limits assumed): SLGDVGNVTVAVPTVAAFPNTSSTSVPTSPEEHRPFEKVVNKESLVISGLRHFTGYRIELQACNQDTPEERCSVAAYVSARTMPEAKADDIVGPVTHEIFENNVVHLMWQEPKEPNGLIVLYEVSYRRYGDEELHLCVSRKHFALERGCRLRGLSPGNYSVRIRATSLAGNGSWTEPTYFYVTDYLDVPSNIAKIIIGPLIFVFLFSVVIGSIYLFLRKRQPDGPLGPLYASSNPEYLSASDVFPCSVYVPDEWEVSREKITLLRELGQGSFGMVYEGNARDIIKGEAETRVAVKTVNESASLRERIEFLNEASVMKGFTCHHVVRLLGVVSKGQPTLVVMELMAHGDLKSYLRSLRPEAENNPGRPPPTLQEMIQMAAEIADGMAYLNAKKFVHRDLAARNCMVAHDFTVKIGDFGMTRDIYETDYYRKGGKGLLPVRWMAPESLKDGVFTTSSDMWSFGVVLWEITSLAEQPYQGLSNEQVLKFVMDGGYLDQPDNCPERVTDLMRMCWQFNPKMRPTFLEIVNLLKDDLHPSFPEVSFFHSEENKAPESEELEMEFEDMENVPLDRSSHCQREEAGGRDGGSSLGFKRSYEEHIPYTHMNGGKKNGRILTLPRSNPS
Sequence of Epidermal growth factor receptor (Homo sapiens) (P00533 whole entry): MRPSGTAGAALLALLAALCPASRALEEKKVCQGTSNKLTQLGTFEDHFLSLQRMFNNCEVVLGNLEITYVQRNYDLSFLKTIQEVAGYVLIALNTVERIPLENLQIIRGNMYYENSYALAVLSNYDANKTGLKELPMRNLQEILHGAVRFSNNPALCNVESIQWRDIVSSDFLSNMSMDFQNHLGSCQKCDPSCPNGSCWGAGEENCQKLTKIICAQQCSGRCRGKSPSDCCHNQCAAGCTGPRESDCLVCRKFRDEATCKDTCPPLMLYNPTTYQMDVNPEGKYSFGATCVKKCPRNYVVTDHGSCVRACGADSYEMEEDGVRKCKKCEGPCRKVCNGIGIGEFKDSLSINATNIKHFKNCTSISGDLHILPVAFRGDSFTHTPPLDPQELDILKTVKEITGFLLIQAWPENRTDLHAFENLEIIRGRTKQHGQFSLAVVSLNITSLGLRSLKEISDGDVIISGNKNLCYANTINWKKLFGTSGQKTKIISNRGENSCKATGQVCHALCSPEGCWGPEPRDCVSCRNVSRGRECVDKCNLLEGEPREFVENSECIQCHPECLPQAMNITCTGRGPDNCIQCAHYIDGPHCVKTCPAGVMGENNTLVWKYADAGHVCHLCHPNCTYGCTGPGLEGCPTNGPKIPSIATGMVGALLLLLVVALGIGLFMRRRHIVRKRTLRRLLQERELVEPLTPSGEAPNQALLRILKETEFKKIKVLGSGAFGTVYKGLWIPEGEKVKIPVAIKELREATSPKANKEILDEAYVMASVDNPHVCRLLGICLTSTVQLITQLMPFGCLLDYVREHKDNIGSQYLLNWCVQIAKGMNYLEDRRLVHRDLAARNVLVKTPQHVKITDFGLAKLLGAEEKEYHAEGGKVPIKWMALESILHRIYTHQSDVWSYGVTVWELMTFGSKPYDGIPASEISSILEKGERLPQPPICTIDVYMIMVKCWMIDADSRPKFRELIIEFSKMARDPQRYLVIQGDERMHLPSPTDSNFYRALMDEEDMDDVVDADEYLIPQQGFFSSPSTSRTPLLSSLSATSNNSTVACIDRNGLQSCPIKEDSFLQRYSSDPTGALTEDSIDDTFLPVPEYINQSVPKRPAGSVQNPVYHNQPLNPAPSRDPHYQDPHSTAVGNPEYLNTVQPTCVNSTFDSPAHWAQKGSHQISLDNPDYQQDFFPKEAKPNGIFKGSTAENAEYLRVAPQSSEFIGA
Sequence of Insulin-like growth factor 1 receptor (Homo sapiens) (P08069 31-736 limits assumed): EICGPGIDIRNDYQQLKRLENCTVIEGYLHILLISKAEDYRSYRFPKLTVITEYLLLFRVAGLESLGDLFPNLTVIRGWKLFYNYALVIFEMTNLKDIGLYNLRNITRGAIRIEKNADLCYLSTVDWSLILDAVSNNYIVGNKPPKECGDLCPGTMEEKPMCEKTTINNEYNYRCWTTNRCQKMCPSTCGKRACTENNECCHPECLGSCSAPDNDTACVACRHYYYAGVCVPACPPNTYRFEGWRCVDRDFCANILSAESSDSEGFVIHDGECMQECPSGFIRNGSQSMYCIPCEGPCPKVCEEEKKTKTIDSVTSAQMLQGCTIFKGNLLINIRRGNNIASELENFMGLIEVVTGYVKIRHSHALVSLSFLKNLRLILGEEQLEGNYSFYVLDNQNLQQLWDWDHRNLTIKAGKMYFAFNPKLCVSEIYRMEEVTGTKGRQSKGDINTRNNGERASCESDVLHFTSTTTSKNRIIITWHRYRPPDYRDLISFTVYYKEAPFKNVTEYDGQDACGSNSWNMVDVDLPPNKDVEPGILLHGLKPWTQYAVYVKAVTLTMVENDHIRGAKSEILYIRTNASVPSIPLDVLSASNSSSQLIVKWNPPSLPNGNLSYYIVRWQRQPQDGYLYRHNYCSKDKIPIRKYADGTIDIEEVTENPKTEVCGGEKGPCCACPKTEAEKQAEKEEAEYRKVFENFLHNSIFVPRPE
Sequence of Insulin-like growth factor 1 receptor (Homo sapiens) (P08069 741-1367 limits assumed): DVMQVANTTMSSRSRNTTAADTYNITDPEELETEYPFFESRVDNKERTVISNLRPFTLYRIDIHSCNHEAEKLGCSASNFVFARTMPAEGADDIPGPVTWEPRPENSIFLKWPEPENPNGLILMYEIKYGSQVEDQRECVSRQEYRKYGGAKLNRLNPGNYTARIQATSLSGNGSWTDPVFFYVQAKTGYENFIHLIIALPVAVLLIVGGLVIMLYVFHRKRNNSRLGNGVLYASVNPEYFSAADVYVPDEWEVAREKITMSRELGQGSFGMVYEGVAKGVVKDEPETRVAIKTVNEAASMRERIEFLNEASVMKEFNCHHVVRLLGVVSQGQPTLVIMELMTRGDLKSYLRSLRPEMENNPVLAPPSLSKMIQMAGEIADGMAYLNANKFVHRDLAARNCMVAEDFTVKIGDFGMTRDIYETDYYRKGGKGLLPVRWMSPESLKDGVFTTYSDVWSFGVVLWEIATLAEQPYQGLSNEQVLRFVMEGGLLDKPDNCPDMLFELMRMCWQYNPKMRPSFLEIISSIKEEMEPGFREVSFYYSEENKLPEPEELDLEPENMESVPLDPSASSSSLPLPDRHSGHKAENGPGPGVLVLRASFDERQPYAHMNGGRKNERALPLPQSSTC
Sequence of Platelet-derived growth factor receptor beta (Homo sapiens) (P09619 whole entry): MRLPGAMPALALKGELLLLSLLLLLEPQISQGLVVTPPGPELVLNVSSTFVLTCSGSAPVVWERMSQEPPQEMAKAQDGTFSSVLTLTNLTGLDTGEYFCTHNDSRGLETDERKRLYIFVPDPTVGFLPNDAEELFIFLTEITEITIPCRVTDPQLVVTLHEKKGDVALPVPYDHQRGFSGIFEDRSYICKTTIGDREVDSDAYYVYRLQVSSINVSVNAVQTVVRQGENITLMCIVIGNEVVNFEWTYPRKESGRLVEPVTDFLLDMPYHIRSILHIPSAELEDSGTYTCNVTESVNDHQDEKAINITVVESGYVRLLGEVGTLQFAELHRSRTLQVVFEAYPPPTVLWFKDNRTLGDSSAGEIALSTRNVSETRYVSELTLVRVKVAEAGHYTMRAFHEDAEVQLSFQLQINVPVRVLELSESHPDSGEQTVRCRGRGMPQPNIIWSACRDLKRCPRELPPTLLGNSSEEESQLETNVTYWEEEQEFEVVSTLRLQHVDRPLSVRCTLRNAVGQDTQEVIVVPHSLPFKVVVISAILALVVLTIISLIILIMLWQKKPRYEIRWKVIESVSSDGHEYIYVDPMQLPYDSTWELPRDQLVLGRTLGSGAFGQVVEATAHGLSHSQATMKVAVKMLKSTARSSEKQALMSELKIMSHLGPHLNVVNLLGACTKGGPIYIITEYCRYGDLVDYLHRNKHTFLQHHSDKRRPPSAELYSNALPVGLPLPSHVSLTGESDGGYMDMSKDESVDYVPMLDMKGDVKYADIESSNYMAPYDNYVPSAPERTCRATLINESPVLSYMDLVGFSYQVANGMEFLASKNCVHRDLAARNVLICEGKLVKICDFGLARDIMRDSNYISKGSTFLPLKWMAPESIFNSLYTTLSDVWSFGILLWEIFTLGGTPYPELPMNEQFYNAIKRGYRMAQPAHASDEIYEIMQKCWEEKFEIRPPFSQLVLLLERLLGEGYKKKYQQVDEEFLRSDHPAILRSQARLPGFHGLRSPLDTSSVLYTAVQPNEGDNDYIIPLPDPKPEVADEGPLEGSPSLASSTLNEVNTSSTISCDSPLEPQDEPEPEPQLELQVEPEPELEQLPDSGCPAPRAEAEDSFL

SMILES: Cn1cc(C2=C(O)C(O)=C(c3ccccc3)C(=O)C2=O)c2ccccc21
- Clp [1]: 1.2 mL/h/kg
- AUC [2]: 8370 ng·h/mL
- clearance [3]: 2.28 mL/h/kg
- Reduction [4]: 47%
- Reduction [5]: 84%
- bioavailability [6]: 66.5%
- Vd [7]: 0.1 L/kg
- T1/2 [8]: 93.5 h
- Tmax [9]: 2.5 h
- AUC [10]: 266000 ng·h/mL
- Reduction [11]: 29%
- Vdss [12]: 0.31 L/kg
- Activation [13]: inactive
- Tmax [14]: 8 h
- T1/2 [15]: 66 h
- Tmax [16]: 10 h
- AUC [17]: 21800 ng·h/mL
- Cmax [18]: 7590 ng/mL
- Vdss [19]: 0.56 L/kg
- Concentration [20]: 143 mg/dL
- EC50 [21]: 0.3 µM
- Activation [22]: inactive
- bioavailability [23]: 59.2%
- Concentration [24]: 150 mg/dL
- Clp [25]: 1.14 mL/h/kg
- Activation [26]: inactive
- Cmax [27]: 5270 ng/mL
- Concentration [28]: 233 mg/dL
- half-life [29]: 32 h
- bioavailability [30]: 79.3%
- AUC [31]: 278000 ng·h/mL
- Cmax [32]: 4880 ng/mL
- AUC [33]: 89800 ng·h/mL

- Activation [13]: inactive
- EC50 [21]: 30 µM
- Activation [26]: inactive
SMILES: O=C1C(O)=C(c2ccc3ccccc3c2)C(=O)C(O)=C1c1ccccc1

- Activation [13]: inactive
- EC50 [21]: 6 µM
- Activation [26]: inactive
SMILES: O=C1C(O)=C(c2cccc3ccccc23)C(=O)C(O)=C1c1ccccc1

- Activation [34]: 41%
- EC50 [21]: 0.3 µM
- Activation [35]: 20%
- Activation [26]: inactive
SMILES: O=C1C(O)=C(c2c[nH]c3ccccc23)C(=O)C(O)=C1c1ccccc1

- EC50 [36]: Not Active
- Activation [22]: inactive
- Activation [26]: inactive
- Activation [37]: inactive
SMILES: COc1ccc(C2=C(O)C(O)=C(c3ccccc3)C(=O)C2=O)cc1

- Activation [34]: 38%
- EC50 [21]: 5 µM
- Activation [35]: 15%
- Activation [38]: 6%
SMILES: C=CC(C)(C)c1[nH]c2ccccc2c1C1=C(O)C(O)=C(c2c[nH]c3c(CC=C(C)C)cccc23)C(=O)C1=O

- Activation [34]: 32%
- EC50 [21]: 7 µM
- Activation [35]: 25%
SMILES: Cc1cccc2c(C3=C(O)C(O)=C(c4c[nH]c5ccccc45)C(=O)C3=O)c[nH]c12

- Activation [13]: inactive
- EC50 [21]: 1 µM
- Activation [22]: inactive
- Activation [26]: inactive
SMILES: O=C1C(O)=C(c2csc3ccccc23)C(=O)C(O)=C1c1ccccc1

- Activation [13]: inactive
- EC50 [21]: 1.5 µM
- Activation [22]: inactive
- Activation [26]: inactive
SMILES: O=C1C(O)=C(c2coc3ccccc23)C(=O)C(O)=C1c1ccccc1

From ChEMBL document CHEMBL1133647, “Discovery of a potent, highly selective, and orally efficacious small-molecule activator of the insulin receptor” (J Med Chem, 2000)
